Where two headings read alike, the source gives them in different places.
Tests used:
guinea pigs [1] = assay type: in vivo, guinea pig; conditions: for Click threshold shift, difference as compared to the control group: single shot, vs water for injection ear
guinea pigs [2] = assay type: in vivo, guinea pig; conditions: for Hearing threshold at 4 kHz / Hearing threshold at 8 kHz / Hearing threshold at 16 kHz / Hearing threshold at 32 kHz / Mean hearing threshold at 1 kHz / Mean hearing threshold at 2 kHz: day 28
outer hair cells = assay: Outer hair cell counts in organ of Corti whole-mounts; assay type: in vivo, guinea pig; conditions: for Outer hair cell counts, 2nd turn / Outer hair cell counts, 3rd turn / Outer hair cell counts, apex / Outer hair cell counts, basal turn: after day 28
In short: (§1)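 Guinea pigs were dosed intratympanically (bulla filled; water for injection in the opposite ear) or intraperitoneally daily for 3 days. After the day-28 audiometry they were perfused with 4% buffered PFA. Cochleae were decapsulated and stained 30 min at room temperature with phalloidin-TRITC (0.3 µg/ml) and Hoechst 33342 (0.05 mg/ml), then imaged by confocal microscopy. Hair cells were counted in 3 random 200 μm segments per turn, as viable/(viable+missing) percentage.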

inner hair cells = assay: Inner hair cell counts in organ of Corti whole-mounts; assay type: in vivo, guinea pig; conditions: 1.5 mg/kg systemic; after day 28
In short: as §1

[3] = Body weight after systemic application; assay type: in vivo, guinea pig
peritoneum = assay: Histologic analysis of the peritoneum after i.p. application; assay type: in vivo, guinea pig; conditions: selected animals
[4] = cited from earlier work

CNCC(Cl)c1ccc(OC(C)=O)cc1.Cl (centres unmarked) [CpdA, 2-(4-acetoxyphenyl)-2-chloro-N-methyl-ethylammonium chloride]
Click threshold shift, difference as compared to the control group (guinea pigs [1]; 1 mM IT): 28 dB
Difference in click threshold shift vs control, day 28 (guinea pigs [1]; 1 mM IT): 19 dB
Change in click hearing thresholds as compared to baseline (guinea pigs [1]; 1.5 mg/kg intraperitoneally on three consecutive days): did not result in clinically relevant or statistically significant changes
Change in click hearing thresholds as compared to baseline (guinea pigs [1]; 4.5 mg/kg intraperitoneally on three consecutive days): did not result in clinically relevant or statistically significant changes
Click threshold shift, difference as compared to the control group (guinea pigs [1]; 10 mM IT): 21 dB
Difference in click threshold shift vs control, day 28 (guinea pigs [1]; 10 mM IT): 12 dB
Hearing threshold at 4 kHz (guinea pigs [2]; 1 mM IT): 57.5 dB SPL
Hearing threshold at 8 kHz (guinea pigs [2]; 1 mM IT): 40.8 dB SPL
Hearing threshold at 16 kHz (guinea pigs [2]; 1 mM IT): 32.5 dB SPL
Hearing threshold at 32 kHz (guinea pigs [2]; 1 mM IT): 50 dB SPL
Mean hearing threshold at 1 kHz (guinea pigs [2]; 1 mM IT): 56.7 dB SPL
Mean hearing threshold at 2 kHz (guinea pigs [2]; 1 mM IT): 55 dB
Frequency-specific ABR threshold shift vs baseline (guinea pigs [2]; 1.5 mg/kg intraperitoneally, day 21, p=0.048): 5 dB
Hearing threshold at 4 kHz (guinea pigs [2]; 10 mM IT): 49.2 dB SPL
Hearing threshold at 8 kHz (guinea pigs [2]; 10 mM IT): 35 dB SPL
Hearing threshold at 16 kHz (guinea pigs [2]; 10 mM IT): 35 dB SPL
Hearing threshold at 32 kHz (guinea pigs [2]; 10 mM IT): 66.7 dB SPL
Mean hearing threshold at 1 kHz (guinea pigs [2]; 10 mM IT): 44.2 dB SPL
Mean hearing threshold at 2 kHz (guinea pigs [2]; 10 mM IT): 40 dB
Outer hair cell counts, 2nd turn (outer hair cells; 1 mM IT): 99.5 ± 1.3%
Outer hair cell counts, 3rd turn (outer hair cells; 1 mM IT): 99.0 ± 3.5%
Outer hair cell counts, apex (outer hair cells; 1 mM IT): 95.2 ± 7.5%
Outer hair cell counts, basal turn (outer hair cells; 1 mM IT): 99.5 ± 1.4%
Outer hair cell counts, 2nd turn (outer hair cells; 1.5 mg/kg systemic): 99.8 ± 1.3%
Outer hair cell counts, 3rd turn (outer hair cells; 1.5 mg/kg systemic): 97.7 ± 6.4%
Outer hair cell counts, apex (outer hair cells; 1.5 mg/kg systemic): 93.8 ± 9.3%
Outer hair cell counts, basal turn (outer hair cells; 1.5 mg/kg systemic): 99.6 ± 1.2%
Outer hair cell counts, 2nd turn (outer hair cells; 4.5 mg/kg systemic): 99.7 ± 1.3%
Outer hair cell counts, 3rd turn (outer hair cells; 4.5 mg/kg systemic): 98.5 ± 3.5%
Outer hair cell counts, apex (outer hair cells; 4.5 mg/kg systemic): 98.5 ± 3.0%
Outer hair cell counts, basal turn (outer hair cells; 4.5 mg/kg systemic): 99.9 ± 0.6%
Outer hair cell counts, 2nd turn (outer hair cells; 10 mM IT): 98.4 ± 2.4%
Outer hair cell counts, 3rd turn (outer hair cells; 10 mM IT): 98.8 ± 3.3%
Outer hair cell counts, apex (outer hair cells; 10 mM IT): 97.7 ± 4.2%
Outer hair cell counts, basal turn (outer hair cells; 10 mM IT): 99.6 ± 1.3%
Loss of outer or inner hair cells (outer hair cells; any of the treatment groups (IT and systemic)): did not result in a statistically significant loss
Inner hair cell counts, 2nd turn (inner hair cells): 99.6 ± 1.3%
Inner hair cell counts, 3rd turn (inner hair cells): 99.7 ± 1.2%
Body weight [3]: weight loss was also observed
Histologic analysis of the peritoneum (peritoneum): did not show any inflammatory or necrotic alterations
Stability in buffered solutions [4]: instability

— PMC4885662 (The Laryngoscope, 2014)
